37 molecules from ChEMBL document CHEMBL3085686, “New 7-methylguanine derivatives targeting the influenza polymerase PB2 cap-binding domain” (J Med Chem, 2013) can be followed below.

The nature of test [1]: Inhibition of influenza A virus biotinylated GST-His-tagged H3N2 RNA polymerase PB2 cap-binding domain interaction with EDA-m7GpppA by AlphaScreen assay.
A short description of test [2]: Inhibition of influenza A virus His-tagged H3N2 RNA polymerase PB2 cap-binding domain interaction with EDA-m7GpppA by AlphaScreen assay. The essentials:
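His-tagged H3N2 PB2 cap-binding domain binding a biotinylated cap analogue (Biotin-EDA-m7GpppA), read by AlphaScreen with Ni(II)-chelate beads at 7.5 µg/ml each. Compound was 11-point 1:1 serially diluted from 200 µM. Incubation at room temperature in subdued light. IC50 reported.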
For orientation: Alpha assays give light when donor and acceptor beads are brought close together.

Test [3] has as its system Influenza A virus. The test can be described thus: Antiviral activity against Influenza A virus (A/Aichi/2/68(H3N2)) VR-547 infected in MDCK cells assessed as reduction in virus-induced cytopathic effect at 50 uM after 48 hrs by CellTiter-Glo assay. More on the design: scale not given: the % may be the effect or the level left. The test is classed as functional, Influenza A virus (A/Aichi/2/1968(H3N2)). (Damage to the host cells serves as the signal in cytopathic effect assays.)

A short description of test [4]: Binding affinity to influenza A virus H5N1 RNA polymerase PB2 cap-binding domain by biacore-based SPR analysis. The essentials: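 H5N1 PB2-CBD was immobilised by amine coupling (30 µg/ml, with 5 mM m7GTP, pH 6.5; about 7000 RU). Analyte was run over 200 µM to 1 nM in Tris/EDTA/NaCl/P20/DTT buffer with 0.5% DMSO. Data were double-referenced and DMSO-corrected. KD came from a linear curve fit.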

Test [5] concerns Influenza A virus. Put plainly: Binding affinity to influenza A virus H5N1 RNA polymerase PB2 cap-binding domain at 10 uM by biacore-based SPR analysis. A digest of the protocol:
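Purified H5N1 PB2 cap-binding domain amine-coupled to a CM7 chip at 30 µg/ml in 10 mM phosphate pH 6.5 with 5 mM m7GTP, giving about 7000 RU. Compound injected at 10 µM final (0.5% DMSO) in Tris/EDTA/NaCl/P20/1 mM DTT running buffer at 10 µL/min. Sensorgrams were double-referenced and DMSO-corrected.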

Test [6] is described as follows: Inhibition of influenza A virus RNA polymerase PB2 domain-mediated cap binding.

Where only a bound is given, the exact number is not on record here.

Usually IC50 stands for the concentration that gives 50% inhibition. What is called Kd is the free concentration of one partner at which half of the binding sites on the other are occupied at equilibrium, for simple one-to-one binding.

`C[n+]1cn(-c2cccc(C(=O)O)c2)c2nc(N)nc([O-])c21`: the IC50 was not below 200 µM in test [1] and 44 µM in test [2].
Take `C[n+]1cn(CC(=O)Nc2cc(C(=O)O)cc(C(=O)O)c2)c2nc(N)nc([O-])c21`: the IC50 in test [1] and in test [2] was not below 200 µM each time.
Turning to `C[n+]1cn(CC(=O)c2ccc(O)c(C(N)=O)c2)c2nc(N)nc([O-])c21`, the Activity in the test on Influenza A virus [3] is -0.2%. Also, the Kd in test [4] amounted to 13 µM. Further, the RU with Influenza A virus [5] stood at 85.8. The results for the IC50 in test [1] and in test [2] were not below 200 µM and 7.5 µM, respectively.
Take `C[n+]1cn(CC(=O)N[C@H](Cc2ccccc2)C(=O)O)c2nc(NCCCCC(=O)O)nc([O-])c21`: the IC50 was not below 200 µM in test [1] and 53 µM in test [2].
In the case of `C[n+]1cn(CC(=O)O)c2nc(N)nc([O-])c21`, the 50% inhibitory concentration (IC50) in test [1] and in test [2] was not below 200 µM in each case.
Take `C[n+]1cn(CCC(=O)O)c2nc(N)nc([O-])c21`: the half-inhibitory concentration (IC50) in test [1] and in test [2] was not below 200 µM in each case.
Regarding `CC(=O)Nc1nc([O-])c2c(n1)n(CC(=O)c1ccc(O)c(C(N)=O)c1)c[n+]2C`, the IC50 is not below 200 µM in test [1] and 129 µM in test [2].
The like results for `C[n+]1cn(-c2ccc(C(=O)O)cc2)c2nc(N)nc([O-])c21` were, in that order, not below 200 µM and 181 µM.
For the molecule `CC(=O)Nc1nc([O-])c2c(n1)n(CC(=O)O)c[n+]2C`, the half-maximal inhibitory concentration (IC50) in test [1] and in test [2] was not below 200 µM in each case.
As to `CC[n+]1cn(CC(=O)c2ccc(O)c(C(N)=O)c2)c2nc(N)nc([O-])c21`, in the test with Influenza A virus [3], the Activity turned out to be 0.3%. In addition, the results for the IC50 in test [1] and in test [2] were not below 200 µM and 3.6 µM, respectively.
Regarding `C[n+]1cn(CC(=O)c2ccc3c(c2)NC(=O)CO3)c2nc(N)nc([O-])c21`, the half-maximal inhibitory concentration (IC50) was not below 200 µM in test [1] and 23 µM in test [2].
As to `CC(C(=O)c1ccccc1)n1c[n+](C)c2c([O-])nc(N)nc21` (stereo not given), the IC50 in test [1] is not below 200 µM; in test [2], 65 µM.
The like results for `C[n+]1cn(CC(=O)O)c2nc(NCC(=O)O)nc([O-])c21` were, in that order, not below 200 µM and 44 µM.
The matching figures for `C[n+]1cn(CCCC(=O)O)c2nc(N)nc([O-])c21`: not below 200 µM and not below 200 µM.
On to `C[n+]1cn(CC(=O)c2ccccc2)c2nc(N)nc([O-])c21`, for which, in the test on Influenza A virus [3], the Activity is given as -2.3%. In addition, the results for the 50% inhibitory concentration (IC50) in test [1] and in test [2] were not below 200 µM and 13.7 µM, respectively.
For the molecule `C[n+]1cn(CCCCCC(=O)O)c2nc(N)nc([O-])c21`, the IC50 in test [1] and in test [2] was not below 200 µM throughout.
On to `C[n+]1cn(CCCC(=O)O)c2nc(NCCCC(=O)O)nc([O-])c21`, for which the half-inhibitory concentration (IC50) in test [1] was not below 200 µM; in test [2], 141 µM.
The matching figures for `NC(=O)c1cc(C(=O)Cn2c[n+](Cc3ccccc3)c3c([O-])nc(N)nc32)ccc1O`: not below 200 µM and 195 µM.
As for `NC(=O)c1cc(C(=O)Cn2cnc3c(=O)[nH]c(N)nc32)ccc1O`, the Activity in the test with Influenza A virus [3] is -0.5%. In addition, in the test on Influenza A virus [5], the RU came to 20.4. In addition, the IC50 in test [1] came out at 141 µM; in test [2] it was 49 µM.
Take `COc1ccc(-n2c[n+](C)c3c([O-])nc(N)nc32)cc1OC`: the IC50 in test [1] is not below 200 µM; in test [2] it was 50 µM.
`C[n+]1cn(CC(=O)c2ccc3ccccc3c2)c2nc(N)nc([O-])c21`: in the test with Influenza A virus [3], the Activity is reported as -3.2%. Also, the values for the half-maximal inhibitory concentration (IC50) in test [1] and in test [2] were not below 200 µM and 7.6 µM, respectively.
As to `C[n+]1cn(CCCCC(=O)O)c2nc(N)nc([O-])c21`, the half-inhibitory concentration (IC50) in test [1] and in test [2] was not below 200 µM throughout.
Consider `Nc1nc2c(ncn2CC(=O)c2ccc(O)c(C(=O)O)c2)c(=O)[nH]1`, for which the Activity in the test with Influenza A virus [3] came to 1.1%. This molecule also had an RU in the test on Influenza A virus [5] of 22.6. Also, the half-inhibitory concentration (IC50) was 4.8 µM in test [1] and 5.6 µM in test [2].
`C[n+]1cn(CC(=O)N[C@@H](CC(=O)O)C(=O)O)c2nc(N)nc([O-])c21`: the figures for the 50% inhibitory concentration (IC50) in test [1] and in test [2] were 124 µM and 33 µM, respectively.
In the case of `C[n+]1cn(CC(=O)O)c2nc(NCCCCC(=O)O)nc([O-])c21`, the concentration for half-maximal inhibition (IC50) is not below 200 µM in test [1] and 95 µM in test [2].
The matching figures for `C[n+]1cn(CC(=O)N[C@@H](Cc2ccccc2)C(=O)O)c2nc(N)nc([O-])c21`: not below 200 µM and 88 µM.
Consider `C[n+]1cn(CC(=O)N[C@@H](Cc2ccc(O)cc2)C(=O)O)c2nc(N)nc([O-])c21`, for which the results for the half-maximal inhibitory concentration (IC50) in test [1] and in test [2] were not below 200 µM and 80 µM, respectively.
In the case of `C[n+]1cn(CCCCC(=O)O)c2nc(NCCCCC(=O)O)nc([O-])c21`, the Activity in the test on Influenza A virus [3] is -3.3%. Besides, the RU in the test with Influenza A virus [5] was 17.5. Further, the IC50 in test [1] was not below 200 µM; in test [2], 5.3 µM.
Regarding `C[n+]1cn(-c2ccccc2)c2nc(N)nc([O-])c21`, the IC50 in test [1] was not below 200 µM; in test [2] it was 140 µM.
On to `C[n+]1cn(CC(=O)N[C@H](Cc2ccccc2)C(=O)O)c2nc(N)nc([O-])c21`, for which the IC50 in test [1] was not below 200 µM; in test [2], 65 µM.
Turning to `C[n+]1cn(CC(=O)N[C@@H](CCC(=O)O)C(=O)O)c2nc(N)nc([O-])c21`, the Activity in the test on Influenza A virus [3] is -1.8%. The molecule further returned an RU in the test on Influenza A virus [5] of 13.8. Besides, the figures for the concentration for half-maximal inhibition (IC50) in test [1] and in test [2] were not below 200 µM and 45 µM, respectively.
As for `C[n+]1cn(CC(=O)NCC(=O)O)c2nc(N)nc([O-])c21`, the IC50 in test [1] and in test [2] was not below 200 µM in each case.
As for `Nc1nc2c(c(=O)[nH]1)[n+](Cc1ccccc1)cn2CCCCO`, the concentration for half-maximal inhibition (IC50) in test [1] is not below 200 µM; in test [2], not below 200 µM; in test [6], 45 µM.
In the case of `C[n+]1cn(C(C(=O)c2ccccc2)c2ccccc2)c2nc(N)nc([O-])c21` (stereo not given), the figures for the half-inhibitory concentration (IC50) in test [1] and in test [2] were not below 200 µM and 42 µM, respectively.
`C[n+]1cn(CC(=O)N[C@H](CC(=O)O)C(=O)O)c2nc(N)nc([O-])c21`: the values for the IC50 in test [1] and in test [2] were not below 200 µM and 91 µM, respectively.
Turning to `C=CC[n+]1cn(CC(=O)c2ccc(O)c(C(N)=O)c2)c2nc(N)nc([O-])c21`, the Activity in the test on Influenza A virus [3] is on record as 0%. Further, the results for the half-maximal inhibitory concentration (IC50) in test [1] and in test [2] were not below 200 µM and 60 µM, respectively.
Turning to `C[n+]1cn(CC(=O)c2ccc(O)c(C(=O)O)c2)c2nc(N)nc([O-])c21`, the IC50 in test [1] came to 2.2 µM; in test [2], 0.6 µM.
